According to ChEMBL document CHEMBL5223087, “First-in-Class Cyclic Temporin L Analogue: Design, Synthesis, and Antimicrobial Assessment” (J Med Chem, 2021):
In brackets after ≈: the same amount, converted by molar mass. Activity calls are given as the source filed them. No cut-off for these calls is given here. Bridge positions count the residues as written; N and C are the ends. Square brackets hold non-standard residues; d marks the D form. Peptide text beside a SMILES is read from it.

Tests used:
[1] = tested on: Pseudomonas aeruginosa; test: Antimicrobial activity against Pseudomonas aeruginosa ATCC 27853 assessed as reduction in bacterial growth incubated for 16 to 18 hrs by microdilution susceptibility test; assay type: functional; conditions: time 16-18 hrs
Outline: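 Broth microdilution in Mueller–Hinton broth. Mid-log bacteria at 1 × 10⁶ CFU/mL final, peptide twofold serial dilutions 100 to 0.78 μM final. Incubated 16–18 h at 37 °C. MIC taken as the lowest concentration giving total (100%) growth inhibition.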

[2] = tested on: HaCaT; test: Cytotoxicity against human HaCaT cells assessed as reduction in cell viability at 3.125 to 100 uM measured after 2 to 24 hrs by MTT assay; assay type: toxicity, cell-based; conditions: dose lower 3.125 µM, time lower 2 hrs, dose upper 100 µM, time upper 24 hrs
Outline: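 HaCaT keratinocytes seeded at 4 × 10⁴/well in DMEM with 4 mM glutamine and 2% FBS, no antibiotics, overnight at 37 °C, 5% CO2. Medium replaced with peptide-containing DMEMg for 2 or 24 h. MTT 0.5 mg/mL in Hank's buffer 4 h, formazan dissolved in acidified isopropanol, A570. Viability as % of untreated cells; mean of three independent experiments ± SEM.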

[3] = tested on: Staphylococcus aureus; test: Antimicrobial activity against MRSA-resistant Staphylococcus aureus ATCC 43300 assessed as reduction in colony formation at 12.5 uM incubated for 30 min by time kill assay; assay type: functional, organism-based
[4] = tested on: Staphylococcus aureus; test: Antimicrobial activity against MRSA-resistant Staphylococcus aureus ATCC 43300 assessed as reduction in colony formation at 12.5 uM incubated for 24 hrs by time kill assay; assay type: functional, organism-based
[5] = tested on: Serum; test: Proteolytic stability in human serum incubated for 0.25 to 12 hrs by RP-UHPLC analysis; assay type: ADME, cell-free; conditions: time 0.25-12 hrs
[6] = Membrano-lytic effect in bacterial inner membrane mimic DOPG/CL (58:42) large unilamellar vesicles at 30 uM by varian cary eclipse fluorescence spectrometry analysis; assay type: cell membranes
[7] = Membrano-lytic effect in bacterial inner membrane mimic DOPE/DOPG/CL (63:23:12) large unilamellar vesicles at 5 to 50 uM by varian cary eclipse fluorescence spectrometry analysis; assay type: cell membranes; conditions: dose 5-50 µM
[8] = Membrano-lytic effect in bacterial inner membrane mimic DOPE/DOPG/CL (63:23:12) large unilamellar vesicles at 10 uM by varian cary eclipse fluorescence spectrometry analysis; assay type: cell membranes
[9] = Disaggregation property of compound in LPS at 20 uM after 1 hr by Tht fluorescence based assay; assay type: physicochemical
Outline: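 Peptide 20 μM incubated 1 h with LPS 1 mg/mL and ThT 25 μM. Aggregation read as ThT emission at 482 nm, excitation 450 nm. ThT alone and peptide alone served as controls.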

[10] = Induction of DOPG/CL (58:42) large unilamellar vesicles membrane fluidity at 5 uM (reference value: -0.32)
Outline: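 LUVs of DOPG/CL 58/42 prepared by extrusion (0.1 μm), Laurdan 1 μM incorporated, hydrated in PBS pH 7.4; lipid 100 μM final. Peptide added at 5 or 30 μM; spectra recorded after 10 min at 25 °C. Fluidity expressed as GP = (I440 − I490)/(I440 + I490).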

[11] = Induction of membrane leakage in DOPG/CL (58:42) large unilamellar vesicles at 5 to 50 uM incubated for 10 mins; conditions: dose 5-50 µM
Outline: (§1)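 Free probe removed by Sephadex G-50 gel filtration. Peptide added at 5–50 μM. ANTS dequenching followed 10 min (excitation 385 nm, emission 512 nm). Leakage normalised to Triton X-100 maximum.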

[12] = Induction of membrane leakage in DOPE/DOPG/CL (63:23:12) large unilamellar vesicles at 5 to 50 uM incubated for 10 mins; conditions: dose 5-50 µM; outline: as §1
[13] = Induction of DOPG/CL (58:42) large unilamellar vesicles membrane fluidity at 5 uM (reference value: -0.32)

CC[C@H](C)[C@H](NC(=O)[C@H](CCCNC(=N)N)NC(=O)[C@@H]1CCC(=O)NCCCC[C@H](NC(=O)[C@H](Cc2ccccc2)NC(=O)[C@H](Cc2c[nH]c3ccccc23)NC(=O)[C@@H]2CCCN2C(=O)[C@@H](NC(=O)[C@@H](N)Cc2ccccc2)C(C)C)C(=O)N[C@@H](CCCCN)C(=O)N[C@@H](Cc2ccccc2)C(=O)N[C@H](CC(C)C)C(=O)N1)C(=O)N[C@@H](CC(C)C)C(N)=O (H-FVPWFKKF[dL]ERIL-NH2; lactam 6-10)
MIC [1]: 100 µM (≈ 170 µg/mL) | Activity [2]: Toxic | Activity [3]: Active | Activity [4]: Active | Stability [5]: Stable | Activity [6]: Active | Activity [7]: Active | Activity [8]: Active | Activity [9]: Not Active | Activity [10]: -0.23 | Activity [11]: Active | Activity [12]: Active | Activity [13]: -0.23
